This is a sample that favours compounds with a hit; in the whole collection about 4.7% have one here.
MC4R antagonist – human MC4R antagonism in cAMP assay | P32245 | MC4R-expressing cells, MTII-stimulated cAMP, LANCE TR-FRET | inhibition, % at 6.5 µM | 0.48% of 360,000 active;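 active = inhibition above its plate's cutoff, the mean of tested wells on that plate plus 3 SD, cut at about 29% in these data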;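 also: 0% = Melanotan II alone and 100% = Melanotan II plus saturating MCL0020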
Target sequence (P32245 whole entry, looked up): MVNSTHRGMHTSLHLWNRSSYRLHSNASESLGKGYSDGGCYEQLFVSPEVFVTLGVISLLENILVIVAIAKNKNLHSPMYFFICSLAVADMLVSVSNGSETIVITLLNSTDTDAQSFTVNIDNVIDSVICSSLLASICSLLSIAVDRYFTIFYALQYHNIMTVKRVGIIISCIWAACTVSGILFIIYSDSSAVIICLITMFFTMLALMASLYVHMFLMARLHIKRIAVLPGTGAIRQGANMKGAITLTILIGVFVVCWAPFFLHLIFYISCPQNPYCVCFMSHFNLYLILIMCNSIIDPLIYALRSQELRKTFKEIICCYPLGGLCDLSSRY
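Assay system: U2OS-MC4R stable cell line; Also added: Melanotan II; Technique: Eu-cAMP/anti-cAMP TR-FRET, emission 671 nm; Times: 30-min compound, 1-h challenge, 1-h detection, room temperature.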
FXN GAA850 act – frataxin GAA850 promoter activation; 0.56% of 360,000 active; HEK293 lucGAA850 FXN promoter luciferase reporter, 24 h; percent of 10 µM SAHA response; activation, % at 6 µM;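 active = activation above the average of all compounds screened plus 3 SD, cutoff fixed separately per campaign, cut at about 7.5% in these data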;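 also: 0% = DMSO wells and 100% = 10 µM SAHA wells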
AHR act – activates the human aryl hydrocarbon receptor; activation, % at 5 µM; AHR-responsive luciferase reporter cells, luminescence; 2.5% of 320,000 active; P35869; in the data active = activation above about 47%;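 also: 0% = vehicle wells and 100% = reference agonist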
m5-HT2A agonist – agonists of mouse serotonin 5-HT2A receptor (HTR2A) | 0.66% of 360,000 active | P35363 | activation, % at 7.6 µM | AID 624169 | CHO-K1 mHTR2A beta-arrestin complementation, luminescence; percent of 30 µM serotonin response;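 active = activation above a run cutoff, the mean activation of all tested compounds plus 3 SD, cut at about 14% in these data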;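 also: 0% = plate median of compound wells and 100% = 30 µM serotonin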
MC4R ag barr – human MC4R agonism via beta-arrestin | U2OS MC4R beta-arrestin complementation, luminescence; percent of melanotan II response, DMSO zero | P32245 | 0.98% of 360,000 active | AID 540308 | activation, % at 8.9 µM;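 active = activation above a per-plate cutoff, the mean activation of sample wells on that plate plus 3 SD, cut at about 8% in these data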
The depositor's hits bear a star; · = no result given.

SMILES | MC4R antagonist | FXN GAA850 act | AHR act | m5-HT2A agonist | MC4R ag barr
CCN(CC)S(=O)(=O)c1ccc(OC)c(NC(=O)c2ccc(-n3cncn3)c([N+](=O)[O-])c2)c1 | 8 | -2 | 0 | -3 | -2
C[C@@H]1CN([C@@H](C)CO)C(=O)CCCn2nncc2CO[C@H]1CN(C)C(=O)c1ccc2ccn(C)c2c1 | 2 | 1 | · | 2 | -1
Cc1nc2nc(-c3ccco3)nn2c(C)c1Cl | -1 | 2 | 31 | 4 | 1
O=C(Nc1ccccc1)Nc1csc2ccccc12 | 8 | 2 | 61* | -8 | 5
CC1CCC(C(C)C)C(OCC(O)CNC(C)c2ccccc2)C1 (centres undefined) | 9 | 1 | -2 | 3 | 8.3*
O=C(Nc1ccc([N+](=O)[O-])cc1)N1CCc2ccccc2C1 | -2 | 4 | 2 | -8 | -2
COc1cccc(OC)c1C(=O)Nc1nnc(-c2ccc(F)cc2)s1 | -1 | 2 | 74* | -3 | -1
COc1ccc(OC)c(Nc2nc(NCc3ccco3)c3ccccc3n2)c1 | -11 | 0 | 60* | 3 | 0
NC(Cc1ccccc1)c1csc(Nc2nccc(C(F)(F)F)n2)n1 (centres undefined) | -1 | -3 | · | 8 | 2
O=C(NCC(=O)N(c1ccc(F)cc1)C(C(=O)NC1CCCCC1)c1ccncc1)c1ccco1 (centres undefined) | 4 | 0 | 1 | -2 | 1
O=C(Cc1ccsc1)N1CCN(S(=O)(=O)c2ccccc2F)CC1 | 0 | 2 | 10 | 2 | 0
Cc1ccc(-n2nc3c(N4CCC(C(=O)NCCc5ccccc5C)CC4)nnc(C)c3c2C)cc1 | 6 | 1 | -1 | -6 | 16*
Cc1nc(NC(N)=S)sc1C(=O)Nc1ccccc1 | 8 | -3 | 105* | -1 | -1
Cc1nc2sc(C(c3ccco3)N3CCC(C)CC3)c(O)n2n1 (centres undefined) | 4 | 0 | 0 | 4 | 0
O=C(C1CCN(S(=O)(=O)c2ccc(Cl)cc2)CC1)N1CCC1 | 6 | 3 | -1 | 1 | -1
CCOC(=O)CSc1nc(-c2ccccc2)nc2c1oc1ccccc12 | 0 | 2 | 48* | 2 | 2
O=C(N/N=C/c1ccc(OC(=O)c2ccccc2Br)cc1)c1ccccn1 | -4 | 5 | 22 | -1 | 8.9*
C=CCc1ccc(OCC(O)COc2ccc(CC=C)cc2OC)c(OC)c1 | 12 | 2 | 8 | 3 | 8.7*
O=c1oc2ccc3ccccc3c2cc1-c1nnc(-c2cccs2)o1 | -8 | 3 | 52* | 0 | 2
COc1cc(C(=O)Nc2ccc(S(=O)(=O)N3CCCCC3)cc2)ccc1OCC(=O)N1CCOCC1 | 7 | -1 | · | 6 | 0
CNC(=S)N(CCc1c(C)[nH]c2ccc(C)cc12)Cc1ccco1 | 23 | -2 | 55* | 2 | -1
Cc1cc(C)c2[nH]c(O)c(N=Nc3ccc(C(=O)O)cc3)c2c1 | 9 | 2 | 0 | -2 | 0
O=c1c2cc(Br)ccc2nc(-c2ccccc2)n1O | 4 | 2 | 48* | -3 | 0
Cc1onc(-c2ccccc2)c1-c1nnc(CN2CCN(S(=O)(=O)c3ccccc3)CC2)o1 | 6 | 1 | 12 | -1 | 1
N#CC1(Nc2ccc(C(=O)O)cc2)CCCC1 | 7 | -2 | · | 3 | -1
SMILES | MC4R antagonist | FXN GAA850 act | AHR act | m5-HT2A agonist | MC4R ag barr
O=C(N/N=C\c1ccccc1)c1cccc(C(=O)N/N=C\c2ccccc2)n1 | 3 | 1 | 70* | 5 | -2
c1cncc(Nc2nc(-c3cccnc3)cs2)c1 | -1 | 5 | 50* | 2 | -1
CCC(=O)Nc1nc2c(OC)ccc(OC)c2s1 | 10 | 1 | 68* | 11 | -1
CC(=O)N1CCN(CC(=O)Nc2ccc3c(c2)CCC3)CC1 | 6 | 1 | -2 | 0 | -2
COc1ccc2cc(/C=N/NC(=O)CSCc3ccc([N+](=O)[O-])cc3)c(Cl)nc2c1 | 10 | 0 | 0 | 0 | 12*
COc1ccc(OCC(=O)NNc2nc3ccccc3s2)cc1 | 6 | 0 | 17 | -3 | -1
CC(C)c1cn(CC[C@@H]2CC[C@@H](NC(=O)C3CCCCC3)[C@@H](CO)O2)nn1 | · | · | · | 1 | ·
CC(C)c1ccc(O)c(NC(=S)NC(=O)c2ccc3c(c2)OCO3)c1 | -5 | 2 | 22 | -15 | 11*
N/C(Cc1ccc(Cl)cc1)=N\OC(=O)c1ccc2ccccc2c1 | 23 | 1 | 10 | 1 | 9.2*
CCN(CC(=O)Nc1ccc(NC(C)=O)cc1)C(=O)/C=C/c1cn(-c2ccccc2)nc1-c1ccc(F)cc1 | 1 | -3 | 0 | 0 | 8.4*
CC(CC(=O)Nc1ccc(Cl)c(S(=O)(=O)N2CCOCC2)c1)c1ccccc1 (centres undefined) | 17 | -5 | · | -9 | 2
COc1ccc2c(c1)[nH]c1c(N3CCN(Cc4ccc5c(c4)OCO5)CC3)ncnc12 | 6 | 0 | 12 | 1 | -1
COc1ccc(C(=O)C2CCCN(Cc3cn[nH]c3-c3ccccc3)C2)cc1OC (centres undefined) | -4 | 0 | 0 | -4 | -2
Cc1ccc(NC(=O)CC2(CC(=O)O)CCCC2)c(C)c1 | -2 | 1 | 2 | 0 | -1
CCOC(=O)c1ccc(NC(=O)c2nc[nH]c2C(=O)N(CC)CC)cc1 | 2 | 2 | 30 | 4 | 0
COc1ccc(CC(=O)NNC(=O)c2ccc(SCc3cc(F)ccc3F)c([N+](=O)[O-])c2)cc1 | 4 | 0 | -4 | -7 | 9.0*
COC(=O)N/N=C/c1c(C)nn(-c2cccc(Cl)c2)c1Cl | 13 | -2 | -10 | -2 | -1
Cc1ccsc1C(=O)NCc1ccc(F)cc1 | -1 | -1 | 1 | -2 | 1
COc1ccc(OC)c(/C=N/NC(=O)c2cc3c(OC)cc(OC)cc3[nH]2)c1 | 15 | 1 | 56* | 1 | 0
Cc1ccccc1C(c1ncccc1C)N(C)C(=O)C1CCN(CCOc2ccc(Cl)cc2Cl)CC1 (centres undefined) | -11 | 2 | · | 4 | 9.2*
Oc1ccc(Oc2ccc3c(C(F)(F)F)cc(C(F)(F)F)nc3n2)cc1 | 14 | -10 | 1 | 6 | 15*
COc1ccc(C(=O)c2sc3nc(-c4ccc(OC)cc4)ccc3c2N)cc1 | 19 | 0 | 9 | 6 | 9.2*
COc1ccc(C2(OC)Oc3cc(OC)ccc3C(=O)C2(O)OC)cc1 (centres undefined) | 0 | -1 | · | 8 | 1
O=C(CSc1ccc(Cl)cc1)Nc1ccc(N2CCN(C(=O)c3ccc(Cl)cc3)CC2)cc1 | 16 | -4 | 28 | -3 | 14*
CCOC(=O)C(C(=O)OCC)N(C#N)c1nc(OC)nc(N(C)C)n1 | -4 | -2 | -2 | -1 | -1
CCOc1ccccc1NC(=O)Nc1ccc2c(c1)CCC2 | 2 | 2 | 78* | -12 | 1
COc1cccc(COc2ncnc3sccc23)c1 | 10 | 0 | 0 | 3 | -2
Nc1nc(NCc2ccco2)nc(Nc2ccc(F)cc2)c1[N+](=O)[O-] | -6 | 3 | 113* | 1 | 3
C/C(=N\NC(N)=S)c1ccc(-n2ccnc2)cc1 | -5 | 1 | 113* | 6 | -2
N#Cc1ccc(C(=O)N2CCCCC2c2cc(C(=O)Nc3cccc(C#N)c3)no2)cc1 (centres undefined) | 19 | 0 | · | -10 | 1

Source: PubChem BioAssay
